The values that follow come from ChEMBL document CHEMBL3414461, “Clerodane type diterpene as a novel antifungal agent from Polyalthia longifolia var. pendula” (Eur J Med Chem, 2015).

The subject of data set [1] is Candida albicans. Description: Induction of ROS generation in Candida albicans NCIM 3557 at 50.3 to 201.2 uM after 200 mins by DHR123 staining-based fluorescence assay. The format is functional, organism-based. An outline of the steps: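 1×10^6 C. albicans NCIM3557 cells grown in YPG broth with compound at 37 °C for 200 min. Cells washed, then DHR123 added at […] final (from ethanol stock) in PBS for 30 min. Cells washed, resuspended in PBS, and fluorescence read (ex 480/em 525 nm) by epifluorescence microscopy. Untreated cells served as negative control and H2O2-treated cells as positive control.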

The next data set concerns Nakaseomyces glabratus. Description: Antifungal activity against Candida glabrata NCIM 3237 after 24 to 48 hrs by microbroth dilution method. The format is functional. An outline of the steps: (§1)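 Broth microdilution per CLSI. DMSO stock diluted 1:40 in YPG medium, then two-fold serial dilution across […] range. Inoculum: log-phase yeast cells (~2 × 10^4 cfu/mL) grown in YPG broth, or spores for phytopathogens. Incubated 24–48 h; growth read as absorbance at 600 nm. MIC is the lowest concentration giving >90% growth inhibition versus control; IC50 is the concentration giving 50% inhibition.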

The test system of data set [2] is Candida albicans. Put plainly: Induction of ROS generation in Candida albicans NCIM 3557 at 25.2 to 100.6 uM after 60 mins by DCFH-DA staining-based fluorescence assay. Type of data set: functional, organism-based.
For another data set, the system named is Cryptococcus neoformans. Description: Antifungal activity against Cryptococcus neoformans NCIM 3542 after 24 to 48 hrs by microbroth dilution method. Type of data set: functional. An outline of the steps:
as §1
Background: Dilution methods test growth across graded concentrations, often in twofold steps.

A further data set deals with Fusarium oxysporum. Put plainly: Antifungal activity against Fusarium oxysporum NCIM 1043 after 24 to 48 hrs by microbroth dilution method. The format is functional. An outline of the steps:
as §1

The next data set relates to Neurospora crassa. Description: Antifungal activity against Neurospora crassa NCIM 870 after 24 to 48 hrs by microbroth dilution method. The format is functional. An outline of the steps: as §1
For data set [3], the system named is Candida albicans. Put plainly: Antifungal activity against Candida albicans NCIM 3557 assessed as inhibition of 50% germ tube formation. The format is functional.
Data set [4] has as its system Candida albicans. Description: Antifungal activity against Candida albicans NCIM 3557 after 24 to 48 hrs by microbroth dilution method. The format is functional. An outline of the steps: as §1
The test system of another data set is Aspergillus niger. Put plainly: Antifungal activity against Aspergillus niger NCIM 628 after 24 to 48 hrs by microbroth dilution method. Type of data set: functional. An outline of the steps:
as §1

In data set [5] the test system is Candida albicans. Description: Antifungal activity against Candida albicans NCIM 3471 after 24 to 48 hrs by microbroth dilution method. The format is functional. An outline of the steps:
as §1

The nature of data set [6]: Cytotoxicity against sheep RBC assessed as haemolytic activity at 1200 uM after 2 hrs by spectrophotometry. Type of data set: cell-based, Ovis aries, Erythrocyte. Conditions: sheep red blood cells, read-out: Activity. An outline of the steps: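 Sheep RBCs washed with PBS (pH 7.0), resuspended to a 4% suspension, mixed 1:1 with PBS containing test compound. Incubated 37 °C for 2 h, centrifuged 2000 rpm for 5 min, supernatant absorbance read at 545 nm. PBS set as 0% lysis and 0.1% Triton X-100 as 100%. Percent haemolysis calculated relative to these; triplicates averaged.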

A further data set relates to Aspergillus fumigatus. Description: Antifungal activity against Aspergillus fumigatus NCIM 902 after 24 to 48 hrs by microbroth dilution method. The format is functional. An outline of the steps:
as §1

Converted amounts (≈) assume the structure as drawn. The source made the active and inactive calls. No cut-off for these calls is given here.

As usually defined, the MIC90 is an inhibitory concentration at the 90% level, which refers to growth in some studies and to a panel of isolates in others. Read a low MIC90 as higher susceptibility.

Take `CC1=CCC[C@@H]2[C@@](C)(CCC3=CC(=O)O[C@@H]3O)[C@H](C)CC[C@@]12C`: the outcome in the data set on Candida albicans [1] and in the data set on Candida albicans [2] was Active. Further, the MIC90 was determined as 805 µM (≈ 256 µg/mL) in the data set on Nakaseomyces glabratus; 101 µM (≈ 32 µg/mL) against Cryptococcus neoformans; 805 µM (≈ 256 µg/mL) in the data set on Fusarium oxysporum; 201 µM (≈ 64.1 µg/mL) against Neurospora crassa; 50.3 µM (≈ 16 µg/mL) against Candida albicans [4]; 805 µM (≈ 256 µg/mL) against Aspergillus niger. The MIC90 against Candida albicans [5] and against Aspergillus fumigatus was 805 µM (≈ 256 µg/mL) throughout. In addition, in the data set with Candida albicans [3], the “Concentration for 50% inhibition of germ tube formation (IC50)” value (“Concentration for 50% inhibition” for short) turned out to be 25.14 µM. Moreover, in data set [6], the hemolysis at 2 h, 1200 µM was under 15%.
Regarding `C[C@@H]1CC[C@]2(C)[C@H](CC[C@@H]3O[C@@]32C)[C@@]1(C)CCC1=CC(=O)O[C@@H]1O`, the MIC90 against Nakaseomyces glabratus, in the data set on Cryptococcus neoformans, with Fusarium oxysporum, against Neurospora crassa, in the data set with Candida albicans [4] and with Aspergillus niger was over 600 µM in each case. For the same molecule, the MIC90 against Candida albicans [5] and in the data set on Aspergillus fumigatus was over 600 µM throughout. In addition, the “Concentration for 50% inhibition” value with Candida albicans [3] was 191.6 µM. Moreover, in data set [6], the hemolysis at 2 h, 1200 µM is under 15%.
With `CC(=O)OC1OC(=O)C=C1CC[C@@]1(C)[C@H](C)CC[C@@]2(C)C(C)=CCC[C@H]12` (mixture of isomers), the MIC90 against Nakaseomyces glabratus, with Cryptococcus neoformans, against Fusarium oxysporum, against Neurospora crassa, in the data set with Candida albicans [4] and in the data set with Aspergillus niger was over 600 µM throughout. The MIC90 against Candida albicans [5] and with Aspergillus fumigatus was over 600 µM each time. Moreover, the “Concentration for 50% inhibition” value in the data set with Candida albicans [3] turned out to be 177.8 µM. In [6], the hemolysis at 2 h, 1200 µM is under 15%.
Consider `CC1=CCC[C@@H]2[C@@](C)(CCC3=CC(=O)OC3OC(=O)OC(C)(C)C)[C@H](C)CC[C@@]12C` (mixture of isomers), for which the MIC90 against Nakaseomyces glabratus, against Cryptococcus neoformans, in the data set on Fusarium oxysporum, against Neurospora crassa, in the data set with Candida albicans [4] and against Aspergillus niger was over 600 µM in each case. In addition, the MIC90 with Candida albicans [5] and with Aspergillus fumigatus was over 600 µM each time. Further, the “Concentration for 50% inhibition” value in the data set with Candida albicans [3] stood at 153.1 µM. In data set [6], the hemolysis at 2 h, 1200 µM was under 15%.
